TRPC6 activator: activates the mouse TRPC6 cation channel; HEK293-TRPC6 membrane potential dye fluorescence; active compounds read high; B-score at 10 µM; actives 0.13% (n = 310,000); AID 2550;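 active means B-score of the integrated fluorescence ratio above library mean plus 3 SD, and starting fluorescence ratio within library mean plus 5 SD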;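 further: higher score means more depolarization so channel activation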
Target sequence (Q61143 whole entry, looked up): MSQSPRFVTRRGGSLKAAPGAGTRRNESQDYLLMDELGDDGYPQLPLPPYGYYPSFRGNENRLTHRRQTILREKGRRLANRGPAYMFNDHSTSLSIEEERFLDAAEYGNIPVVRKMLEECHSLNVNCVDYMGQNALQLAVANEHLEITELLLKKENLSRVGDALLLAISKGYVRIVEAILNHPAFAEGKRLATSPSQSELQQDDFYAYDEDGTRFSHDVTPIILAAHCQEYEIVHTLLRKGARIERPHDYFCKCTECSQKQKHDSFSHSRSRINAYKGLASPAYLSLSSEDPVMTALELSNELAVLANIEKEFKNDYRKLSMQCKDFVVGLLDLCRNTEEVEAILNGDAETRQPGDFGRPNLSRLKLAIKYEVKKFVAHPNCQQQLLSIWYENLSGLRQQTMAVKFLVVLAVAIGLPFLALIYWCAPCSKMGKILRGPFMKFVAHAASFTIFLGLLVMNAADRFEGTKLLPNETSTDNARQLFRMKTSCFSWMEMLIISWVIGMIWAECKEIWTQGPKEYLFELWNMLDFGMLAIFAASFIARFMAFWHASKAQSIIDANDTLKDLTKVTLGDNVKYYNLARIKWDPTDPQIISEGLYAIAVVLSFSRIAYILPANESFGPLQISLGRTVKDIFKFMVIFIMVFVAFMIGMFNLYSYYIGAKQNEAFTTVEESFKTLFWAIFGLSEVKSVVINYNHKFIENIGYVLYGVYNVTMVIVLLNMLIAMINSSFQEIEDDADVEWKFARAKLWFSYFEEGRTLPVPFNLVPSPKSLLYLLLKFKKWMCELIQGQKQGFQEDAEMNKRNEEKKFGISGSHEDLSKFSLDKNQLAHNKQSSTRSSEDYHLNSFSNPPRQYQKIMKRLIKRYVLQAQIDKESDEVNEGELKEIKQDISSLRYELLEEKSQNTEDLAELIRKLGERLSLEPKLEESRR
TRPC4 PAM: allosterically enhances the mouse TRPC4 cation channel | HEK293 TRPC4beta/mu-opioid, DAMGO EC20, Fluo-4 Ca2+ flux; active compounds read high | actives 0.42% (n = 310,000) | B-score at 10 µM | AID 2227;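 active means B-score of calcium response area above 5 SD of library B-scores, with initial fluorescence ratio within 5 SD of library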
TRPC6 inh: inhibitors of mouse TRPC6 channel. HEK293-TRPC6, membrane potential dye, ACh-evoked depolarization; active compounds read low. Q61143. B-score at 10 µM. actives 1.1% (n = 310,000);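 active means B-score under library mean minus 3 SD, initial fluorescence not abnormally high, positive integrated signal ratio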;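 further: B-score derived from integrated fluorescence ratio over the kinetic read; more negative B-score means stronger inhibition of depolarization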
TRPC4 inh: TRPC4 (mouse) channel inhibition | Q9QUQ5 | AID 2247 | B-score at 10 µM | actives 0.39% (n = 300,000) | HEK293 TRPC4beta/mu-opioid, DAMGO-evoked Fluo4 calcium flux; active compounds read low;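 active means B-score over 3 SD under the library average, no early fluorescence shift, positive overall ratio signal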
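Material: HEK293 cells with stable TRPC4beta plus mu-opioid receptor expression; probe or stimulus: DAMGO in two steps, submaximal then maximal; technique: Fluo4 calcium fluorescence by kinetic imaging, 5 s 1 Hz baseline; measure: integrated fluorescence ratio relative to baseline, converted to per-well B score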
TRPC4 agonist: activators of mouse TRPC4 channel | Q9QUQ5 | HEK293 TRPC4beta/mu-opioid, Fluo4 calcium fluorescence; active compounds read high | B-score at 10 µM | actives 0.49% (n = 310,000) | AID 2237;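 active means B-score above 5 SD of library B-scores, and initial fluorescence ratio not above library mean plus 5 SD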;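 further: positive B-score marks a calcium rise read as TRPC4 activation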
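Assay system: HEK293 stable line with TRPC4beta plus mu-opioid receptor; schedule: 45 min room-temperature Fluo4 loading, 110 s read; technique: kinetic Fluo4 calcium fluorescence; evaluation: integrated baseline-normalised fluorescence ratio, converted to per-well B score; controls: buffer (low) and maximal DAMGO (high)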
TRPC4 sel inh 2: second selectivity test of TRPC6 inhibitors: effect on mouse TRPC4; actives 42% (n = 920); HEK293 TRPC4/MOR, membrane potential dye fluorescence; channel activated by saturating DAMGO dose; shares compounds with TRPC6 inh; inhibition, % at 10 µM;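 active means compounds whose fluorescence signal differed from control wells by over 3 SD, either direction, in both duplicate plates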
TRPC4 spec: mouse TRPC4 off-target activity of TRPC6 inhibitors; shares compounds with TRPC6 inh; HEK293 TRPC4/mu-opioid, membrane potential fluorescence; activity change, negative = inhibition, % at 10 µM; actives 61% (n = 920); AID 2777;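 active means rise or fall in signal beyond 3 SD of buffer-only wells in both replicate plates, either sign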;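 further: integrated kinetic ratio of fluorescence range over baseline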
HEK293 MPD ctr 2-1: second counter-screen for TRPC6 inhibitors: parental HEK293 cells; parental HEK293 membrane potential dye fluorescence; maximal acetylcholine challenge after compound addition; signal change vs control, % at 10 µM; shares compounds with TRPC6 inh; actives 31% (n = 920);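 active means membrane potential signal moving either way by over 3 SD of the maximum-effect control, in both duplicate plates, meaning non-specific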
HEK293 MPD ctr-1: counter-screen for TRPC6 inhibitors: effect in parental HEK293 cells; actives 60% (n = 920); membrane potential signal change, % at 10 µM; shares compounds with TRPC6 inh; parental HEK293 membrane potential dye fluorescence;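 active means membrane potential signal shifting up or down by more than 3 SD of buffer-only wells, on both duplicate plates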
HEK293 MPD ctr-2: counter-screen for TRPC6 modulators: effect in parental HEK293 cells; actives 51% (n = 2,400); shares compounds with TRPC6 inh; membrane potential dye fluorescence; membrane potential signal change, % at 10 µM;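 active means membrane potential signal moves up or down beyond 5 SD from buffer-only wells, on both duplicate plates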
HEK293 MPD ctr 2-2: second counter-screen for TRPC6 modulators: effect in parental HEK293 cells | shares compounds with TRPC6 inh | membrane potential dye fluorescence; after compound, maximal acetylcholine stimulation | inhibition, % at 10 µM | actives 14% (n = 2,400) | AID 488926;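 active means membrane potential signal drops by more than 5 SD from the mean control signal, in both duplicate plates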
TRPC4/MOR mod: selectivity of TRPC6 modulators against mouse TRPC4; shares compounds with TRPC6 inh; HEK293 TRPC4/mu-opioid, membrane potential fluorescence; percent change from control (negative = decrease, positive = increase), % at 10 µM; actives 69% (n = 2,400); AID 488927;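 active means membrane potential signal moved up or down beyond 5 SD of buffer control wells, in both duplicate plates, actives on both sides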
TRPC4/MOR inh 2: second check of whether TRPC6 modulators also affect mouse TRPC4. actives 55% (n = 2,400). HEK293 TRPC4/mu-opioid, membrane potential dye fluorescence; stimulated with maximal-effect DAMGO. inhibition, % at 10 µM. shares compounds with TRPC6 inh;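 active means drop in membrane potential signal beyond 5 SD of the control wells in both duplicate plates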;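 further: TRPC4 counter screen for TRPC6 hits run under conditions tuned for TRPC6 not TRPC4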
TRPC6 inh conf: mouse TRPC6 inhibitor confirmation. actives 43% (n = 3,300). inhibition, % at 10 µM. HEK293-TRPC6, membrane potential dye, ACh-evoked depolarization. shares compounds with TRPC6 inh;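 active means fluorescence ratio falls more than 5 SD below the full-stimulation control mean, in both duplicate runs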;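 further: integrated fluorescence ratio of peak minus minimum over baseline after agonist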
TRPC6 act conf: mouse TRPC6 activator confirmation; shares compounds with TRPC6 inh; activation, % at 10 µM; HEK293-TRPC6 membrane potential dye fluorescence, FDSS; actives 11% (n = 2,800);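 active means ratio signal rise beyond 5 SD above unstimulated control wells' mean, seen in both duplicate runs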
Of the large screens only hits and unclear results are named; the others gave an inactive call (follow-up assays come after a bar, where shown). Only some compounds are listed: those with a hit (about 2.3% of all), similar ones and a draw of the others.

COc1ccc(CN2C(=O)CCCc3ccccc32)cc1	TRPC6 inh -5.67 | HEK293 MPD ctr-2 inactive | HEK293 MPD ctr 2-2 inactive | TRPC4/MOR mod inactive | TRPC4/MOR inh 2 inactive | TRPC6 inh conf inactive | TRPC6 act conf inactive
CC(C)N(C(=O)Cn1c(=O)oc2ccccc21)c1ccccc1	none
Cc1cccc2sc(N(CCCN(C)C)C(=O)c3ccc(Cl)s3)nc12	TRPC6 inh -6.61 | TRPC4 sel inh 2 42.5% | TRPC4 spec -14.3% | HEK293 MPD ctr 2-1 inactive | HEK293 MPD ctr-1 inactive | TRPC6 inh conf 67.3% | TRPC6 act conf inactive
COc1ccc(NC(=O)/C=C/c2c(Cl)nc3ccccn23)cc1	none
CC1CN(C(=O)c2ccccc2)c2ccccc2NC1=O (stereo unspecified)	none
Cc1ccc(CNC(=O)CCC2CCCN(Cc3c(C)nn(C(C)C)c3C)C2)o1 (stereo unspecified)	none
COc1cccc(/C=C/C(=O)OCC(=O)NCc2ccco2)c1	none
CC(C)Nc1ccc(Nc2ccnc3cc4ccccc4cc23)cc1	TRPC6 inh -6.23 | HEK293 MPD ctr-2 inactive | HEK293 MPD ctr 2-2 inactive | TRPC4/MOR mod inactive | TRPC4/MOR inh 2 54.5% | TRPC6 inh conf inactive | TRPC6 act conf inactive
CC(C)(C)SCCNC(=O)COc1ccc(Cl)cc1	TRPC6 inh -5.31 | HEK293 MPD ctr-2 inactive | HEK293 MPD ctr 2-2 inactive | TRPC4/MOR mod inactive | TRPC4/MOR inh 2 inactive | TRPC6 inh conf inactive
COc1cccc(-n2c(CCn3nc(C)c([N+](=O)[O-])c3C)n[nH]c2=S)c1	none
CCn1c(C)[n+](Cc2ccccc2)c2ccc(Cl)cc21	none
CC(=O)Nc1ccc(S(=O)(=O)NCCC(=O)Nc2cccc(Cl)c2)cc1	none
CCOc1ccccc1C(C(=O)NC1CCCC1)N(Cc1ccco1)C(=O)CNC(=O)c1ccco1 (stereo unspecified)	TRPC6 activator 14 | HEK293 MPD ctr-2 350% | HEK293 MPD ctr 2-2 90% | TRPC4/MOR mod 78% | TRPC4/MOR inh 2 inactive | TRPC6 act conf 150%
CC1Sc2ccc(S(=O)(=O)N(C)Cc3ccccc3)cc2NC1=O (stereo unspecified)	none
CN1Cc2c(N3CCOCC3)nc3sc(C(=O)c4ccc(Br)cc4)c(N)c3c2CC1(C)C	TRPC6 inh -7.2 | TRPC4 sel inh 2 inactive | TRPC4 spec -11% | HEK293 MPD ctr 2-1 inactive | HEK293 MPD ctr-1 -161% | TRPC6 inh conf inactive | TRPC6 act conf inactive
O=C1Nc2ccccc2C12Nc1ccccc1-c1nc3ccccc3n12 (stereo unspecified)	none
Cn1c(=N)n(CC(=O)c2ccc(Br)cc2)c2ccccc21	none
CCCCCCN1C=CC=C/C1=C\C=C(C#N)C#N	TRPC6 activator 13.1 | HEK293 MPD ctr-2 253.0% | HEK293 MPD ctr 2-2 inactive | TRPC4/MOR mod 75.0% | TRPC4/MOR inh 2 inactive | TRPC6 inh conf inactive | TRPC6 act conf 101.5%
CCOC(=O)N1CCC(N2Cc3cccc(C(=O)NCc4ccc(OC)cc4)c3C2=O)CC1	TRPC6 inh -7.7 | TRPC4 sel inh 2 inactive | TRPC4 spec inactive | HEK293 MPD ctr 2-1 inactive | HEK293 MPD ctr-1 inactive | TRPC6 inh conf inactive | TRPC6 act conf inactive
CCN(CC)CCNc1nc2c(c(=O)[nH]c(=O)n2C)n1CC(O)COc1ccc(Cl)cc1Cl (stereo unspecified)	TRPC6 inh -8.78 | HEK293 MPD ctr-2 -308.5% | HEK293 MPD ctr 2-2 58.0% | TRPC4/MOR mod -56.0% | TRPC4/MOR inh 2 35.0% | TRPC6 inh conf 41.5% | TRPC6 act conf inactive
O=C(NCc1ccc(Cl)cc1)C(=O)N/N=C/c1ccc(Br)cc1	none
CC(C)(C)C(=O)NNC(=O)C1CC1(c1ccccc1)c1ccccc1 (stereo unspecified)	none
CC(=O)c1ccc(Nc2nc(=O)c3cccnc3s2)cc1	TRPC6 inh -5.8 | HEK293 MPD ctr-2 -176% | HEK293 MPD ctr 2-2 inactive | TRPC4/MOR mod -33% | TRPC4/MOR inh 2 inactive | TRPC6 inh conf inactive | TRPC6 act conf inactive
CCc1nc2ccc(F)cc2c(C(=O)NC2CCCCC2C)c1C (stereo unspecified)	TRPC6 activator 14 | HEK293 MPD ctr-2 428% | HEK293 MPD ctr 2-2 inactive | TRPC4/MOR mod 86% | TRPC4/MOR inh 2 44% | TRPC6 act conf 171%
O=C(COc1ccccc1)NCCSc1ccccc1	TRPC6 inh -5.8 | HEK293 MPD ctr-2 inactive | HEK293 MPD ctr 2-2 inactive | TRPC4/MOR mod 8.5% | TRPC4/MOR inh 2 inactive | TRPC6 inh conf inactive
COc1ccccc1N1N=C(c2ccc([N+](=O)[O-])cc2)CC1c1ccccc1 (stereo unspecified)	TRPC6 activator 13 | HEK293 MPD ctr-2 inactive | HEK293 MPD ctr 2-2 inactive | TRPC4/MOR mod 23% | TRPC4/MOR inh 2 inactive | TRPC6 inh conf inactive | TRPC6 act conf 44%
O=C(c1ccc(Oc2cc(Cl)cc(Cl)c2)o1)N1CCCCC1	TRPC6 inh -5.6 | HEK293 MPD ctr-2 inactive | HEK293 MPD ctr 2-2 inactive | TRPC4/MOR mod inactive | TRPC4/MOR inh 2 inactive | TRPC6 inh conf inactive | TRPC6 act conf inactive
